# Where two headings read alike, the source gives them in different places.
# Columns and labels:
# [1] = test system: SiHa; assay: CellTiter-Glo cytotoxicity assay, SiHa; assay type: cell-based; settings: Homo sapiens
# In short: (§1)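 About 5,000 cells/well were dosed either continuously or for a 1 h pulse. After the pulse, cells were washed with pre-warmed medium and kept drug-free. Viability was read by CellTiter-Glo luminescence 72 h after dosing began. IC50 was the half-maximal growth-inhibiting concentration.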
# [2] = test system: HCT-116; assay: CellTiter-Glo cytotoxicity assay, HCT-116; assay type: cell-based; settings: Homo sapiens
# In short: as §1
# [3] = test system: SKNSH; assay: CellTiter-Glo cytotoxicity assay, SKNSH; assay type: cell-based; settings: Homo sapiens, SK-N-SH
# In short: as §1
# [4] = test system: cancer cell lines; assay: CellTiter-Glo cytotoxicity assay, cancer cell lines in general; assay type: cell-based, human
# In short: as §1
# [5] = test system: various cancer cell lines; settings: read-out: IC50 against various cancer cell lines; in vitro; cited from earlier work
# [6] = test system: SiHa cells; assay: Caspase Glo 3/7 assay, SiHa; assay type: cell-based, human; settings: 10 or 30 μM with 50 nM compound 3, 72 hours
# [7] = test system: MRC5, WI-38 and IMR-90 normal lung fibroblast cell lines; assay: Caspase Glo 3/7 assay, normal lung fibroblasts; assay type: cell-based, human; settings: control, 1 microM for 72 hours
compound,measurement,setting,value
CCC(=C/[C@H](C)C/C=C/C(C)=C/[C@@H](C)C(=O)[C@@H](C)[C@H](O)[C@@H](C)C/C(C)=C/C(=O)O)/C=C/[C@@H]1OC(=O)C=C[C@@H]1C [Leptomycin B],IC50,"[1]; 72 h, read-out: SiHa (IC50 nM) 72h",0.4 nM
same,IC50,[1]; read-out: SiHa (IC50 nM) 1h,2.1 nM
same,IC50,"[2]; HCT-116, 72 h, read-out: HCT-116 (IC50 nM) 72h",0.3 nM
same,IC50,"[2]; HCT-116, read-out: HCT-116 (IC50 nM) 1h",4.3 nM
same,IC50,"[3]; 72 h, read-out: SKNSH (IC50 nM) 72h",0.4 nM
same,IC50,[3]; read-out: SKNSH (IC50 nM) 1h,4.1 nM
same,IC50,"[4]; Homo sapiens, read-out: IC50, one hour exposure",< 5 nM
same,"IC50, 72 hour exposure","[4]; most cancer cell lines, 72 hour exposure",sub-nanomolar
same,IC50,[5],0.1 to 10 nM
Cc1ccc(C(=O)Cn2c3c(sc2=N)CCCC3)cc1 [pifithrin-alpha],Effect on compound 3-induced apoptosis (caspase 3/7),[6],blocked compound 3-induced apoptosis
CN[C@@H]1C[C@H]2O[C@@](C)([C@@H]1OC)n1c3ccccc3c3c4c(c5c6ccccc6n2c5c31)C(=O)NC4 [staurosporine],Caspase 3/7 activation,[7],dramatic induction of caspases
